Here are results for five compounds from paper PMC4152390 (Neuropharmacology, 2014).

A value given as a limit tells only on which side of the number the result lay.

For data set [1], the target named is DAT (Rattus norvegicus, UniProt P23977). Put plainly: [3H]dopamine uptake inhibition in rat brain synaptosomes. Type of data set: biochemical. Conditions: selectivity from uptake IC50 values at DAT and SERT. A digest of the protocol: (§1)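 Synaptosomes came from male Sprague-Dawley rats: striatum for DAT, and whole brain minus striatum and cerebellum for NET and SERT. Uptake ran in pH 7.4 Krebs-phosphate buffer (pargyline, BSA, ascorbate) with test compound, [3H]dopamine, [3H]norepinephrine or 5 nM [3H]serotonin, and unlabeled blockers of competing transporters. It was stopped by filtration and counted by scintillation.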

Data set [2] deals with NET (Rattus norvegicus, UniProt Q63380). The data set is described as follows: [3H]norepinephrine uptake inhibition in rat brain synaptosomes. The format is biochemical. Conditions: read-out: [3H]Norepinephrine uptake, IC50 at NET; rat brain synaptosomes (whole brain minus striatum and cerebellum); 10 nM [3H]norepinephrine; mean±SD, n=3. A digest of the protocol:
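Rats killed by CO2; synaptosomes from whole brain minus striatum and cerebellum. Unlabeled blockers were added to prevent uptake by competing transporters. Tissue was added to Krebs-phosphate buffer (pH 7.4; 0.05 mM pargyline, 1 mg/mL BSA and ascorbic acid) containing test compound and [3H]norepinephrine. Rapid GF/B filtration, scintillation counting, % control uptake.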

The target in data set [3] is SERT (Rattus norvegicus, UniProt P31652). Put plainly: [3H]serotonin uptake inhibition in rat brain synaptosomes. Type of data set: biochemical. The following applies: for IC50: read-out: [3H]Serotonin uptake, IC50 at SERT, rat brain synaptosomes (whole brain minus striatum and cerebellum), 5 nM [3H]serotonin, mean±SD, n=3. A digest of the protocol:
as §1

Data set [4] relates to DAT, NET and SERT. The following applies: ref Baumann et al., 2013b; cited from earlier work.
Data set [5] has as its system ICR mice. The data set is described as follows: Locomotor activity. Type of data set: in vivo, mouse. The following applies: for Doses producing significant increases in beam breaks compared to saline for the duration of the session (all time points): i.p., 10-min bins of 60-min session. Put shortly:
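Male ICR mice got a single i.p. dose of test compound or saline (sterile saline vehicle, 10 ml/kg), n=8 per dose and n=16 for saline. Each was placed at once into a clear open-field chamber (47×25.5×22 cm) for a 60-min blinded session. Beam breaks were counted per 10-min bin and analysed by mixed-model ANOVA (time within, dose between), with p<0.05.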

Data set [6] relates to ICR mice. The data set is described as follows: Locomotor activity with SCH23390 antagonist pretreatment. Type of data set: in vivo, mouse. The following applies: SCH23390 0.03 mg/kg s.c., 60 min session. A digest of the protocol: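 In weeks 5 and 7, ICR mice got SCH23390 (0.03 mg/kg) or saline s.c. 30 min before an i.p. challenge with test compound or saline. Groups given the highest FOB dose were excluded, and the vehicle group was split between pretreatments. Total beam breaks were analysed by two-way ANOVA (dose × pretreatment).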

Data set [7] has as its system ICR mice. The data set is described as follows: Functional observational battery. Type of data set: in vivo, mouse. Conditions: i.p., 15 min post-injection, p<0.0033. A digest of the protocol: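 Male ICR mice (n=8 per group; a single saline group of n=16) got one i.p. dose of test compound in sterile saline (10 ml/kg). A modified EPA functional observational battery was scored 15 min post-injection by a blinded technician in weeks 2–3. Each measure was analysed by Kruskal–Wallis ANOVA by ranks, corrected for ties, with corrected alpha p<0.0033.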

Chain of SERT (P31652 whole entry): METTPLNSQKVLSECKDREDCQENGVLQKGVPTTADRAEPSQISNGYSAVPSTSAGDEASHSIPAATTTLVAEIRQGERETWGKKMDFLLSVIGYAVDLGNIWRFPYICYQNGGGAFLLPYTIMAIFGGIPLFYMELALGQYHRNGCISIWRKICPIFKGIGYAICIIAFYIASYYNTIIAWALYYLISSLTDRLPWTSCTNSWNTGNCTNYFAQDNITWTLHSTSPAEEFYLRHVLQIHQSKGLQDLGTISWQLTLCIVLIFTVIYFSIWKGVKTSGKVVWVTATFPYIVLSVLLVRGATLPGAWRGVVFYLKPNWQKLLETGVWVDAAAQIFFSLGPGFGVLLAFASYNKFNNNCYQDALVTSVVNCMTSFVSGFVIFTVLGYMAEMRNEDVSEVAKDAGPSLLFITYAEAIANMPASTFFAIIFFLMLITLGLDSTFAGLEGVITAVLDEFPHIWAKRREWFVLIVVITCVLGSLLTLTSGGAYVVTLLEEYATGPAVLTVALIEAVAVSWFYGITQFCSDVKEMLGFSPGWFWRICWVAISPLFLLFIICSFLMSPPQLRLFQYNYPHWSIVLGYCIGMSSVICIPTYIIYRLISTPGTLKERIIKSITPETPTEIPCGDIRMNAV
Chain of DAT (P23977 whole entry): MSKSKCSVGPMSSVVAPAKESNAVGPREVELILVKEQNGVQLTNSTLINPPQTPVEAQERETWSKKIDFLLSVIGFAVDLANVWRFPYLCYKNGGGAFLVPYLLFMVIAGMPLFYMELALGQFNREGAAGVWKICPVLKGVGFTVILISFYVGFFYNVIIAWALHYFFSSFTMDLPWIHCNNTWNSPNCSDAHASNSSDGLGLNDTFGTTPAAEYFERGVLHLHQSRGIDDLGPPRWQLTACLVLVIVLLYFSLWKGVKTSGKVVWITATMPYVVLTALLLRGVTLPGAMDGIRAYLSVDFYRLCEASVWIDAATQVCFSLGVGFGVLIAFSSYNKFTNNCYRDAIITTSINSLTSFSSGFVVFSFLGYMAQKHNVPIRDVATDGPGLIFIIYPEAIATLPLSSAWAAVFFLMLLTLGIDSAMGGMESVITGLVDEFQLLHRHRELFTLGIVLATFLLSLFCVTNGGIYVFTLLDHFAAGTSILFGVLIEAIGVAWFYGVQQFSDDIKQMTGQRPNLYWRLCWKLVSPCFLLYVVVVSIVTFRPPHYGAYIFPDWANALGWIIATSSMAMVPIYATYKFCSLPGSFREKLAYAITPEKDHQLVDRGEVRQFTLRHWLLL
Chain of NET (Q63380 1-617): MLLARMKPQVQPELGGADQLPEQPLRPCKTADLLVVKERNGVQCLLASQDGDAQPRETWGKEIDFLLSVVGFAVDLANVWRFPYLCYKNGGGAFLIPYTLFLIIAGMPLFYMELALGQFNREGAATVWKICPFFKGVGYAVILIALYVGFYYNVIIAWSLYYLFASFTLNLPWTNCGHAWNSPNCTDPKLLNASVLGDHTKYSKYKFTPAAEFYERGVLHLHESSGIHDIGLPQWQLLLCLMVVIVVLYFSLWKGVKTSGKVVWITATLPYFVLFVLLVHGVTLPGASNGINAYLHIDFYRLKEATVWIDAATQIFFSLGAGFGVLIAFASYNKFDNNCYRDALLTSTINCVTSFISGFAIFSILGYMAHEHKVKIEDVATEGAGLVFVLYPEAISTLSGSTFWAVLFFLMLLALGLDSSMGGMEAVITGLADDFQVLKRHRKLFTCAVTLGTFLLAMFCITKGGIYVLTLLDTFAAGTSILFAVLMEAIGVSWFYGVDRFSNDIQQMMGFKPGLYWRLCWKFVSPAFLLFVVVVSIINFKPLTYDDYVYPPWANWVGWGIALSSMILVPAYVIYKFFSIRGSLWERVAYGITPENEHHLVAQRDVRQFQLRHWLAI

For `CCCC(C(=O)c1ccc2c(c1)OCO2)N1CCCC1` (centres unmarked) [MDPV, 3,4-methylenedioxypyrovalerone], the DAT/SERT ratio in data set [1] was found to be 806. Besides, the IC50 in data set [2] was found to be 25.9 ± 5.6 nM; in data set [3], 3300 ± 485 nM. The “fold weaker at blocking uptake of serotonin than catecholamine uptake” value in data set [3] (SERT versus DAT and NET uptake IC50) was “more than 100 fold”. The “Activity in the release assay” value in data set [4] was “not active”. Also, the “Doses producing significant increases in beam breaks compared to saline for the duration of the session (all time points)” value (from here on “Doses producing significant increases”) in data set [5] lay within 1.0 to 3.0 mg/kg.
On to `CN1CCc2cc(Cl)c(O)cc2[C@@H](c2ccccc2)C1` [SCH23390], for which the “Effect of SCH23390 plus saline on activity compared to saline/saline group” value in data set [6] is “did not significantly affect activity”.
As to `CCC(C(=O)c1ccccc1)N1CCCC1` (stereo not drawn) [α-PBP, α-pyrrolidinobutiophenone], the DAT/SERT ratio in data set [1] is recorded as >159. In addition, the IC50 in data set [2] is 91.5 ± 12.8 nM; in data set [3] it was > 10000 nM. Further, the “Time from session start with significantly increased beam breaks” value in data set [5] (3.0 mg/kg i.p., 60-min session) stood at 40 min. Also, the “Doses producing significant increases” value in data set [5] is reported as 10.0 mg/kg.
Consider `CC(C(=O)c1ccccc1)N1CCCC1` (stereo not drawn) [α-PPP, α-pyrrolidinopropiophenone], for which, in data set [1], the DAT/SERT ratio was >51. Moreover, the “Grooming: direction of difference from saline and doses at which significant” value in data set [7] came to 30 mg/kg. Further, the IC50 was 445 ± 39.2 nM in data set [2] and > 10000 nM in data set [3]. Moreover, in data set [5] (10.0 mg/kg i.p., 60-min session), the “Time from session start with significantly increased beam breaks” value worked out at 50 min. In addition, in data set [5], the “Doses producing significant increases” value is 30.0 mg/kg.
On to `CCCC(C(=O)c1ccccc1)N1CCCC1` (stereo not drawn) [α-PVP, α-pyrrolidinovalerophenone], for which the DAT/SERT ratio in data set [1] is >781. Moreover, the IC50 in data set [2] was 14.2 ± 1.2 nM; in data set [3] it was > 10000 nM. The “Postinjection interval with significantly increased beam breaks” value in data set [5] (1.0 mg/kg i.p., 60-min session) lay in the range of 20 to 50 min. The “Doses producing significant increases” value in data set [5] lay within 3.0 to 10.0 mg/kg.

Usually IC50 stands for the midpoint of a concentration-inhibition curve.
